Most compounds without a hit are left out; they make up all but 1.2% or so of the library.
CAL PDZ FP-1: inhibitors of human CAL PDZ peptide binding; purified CAL PDZ, TMR-peptide fluorescence polarization, 1 h; inhibition, % at 24.9 µM; 300,000 compounds, 0.92% hits; Q9HD26;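 active = mean inhibition of at least 30% with at least half of replicates also reaching 30%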;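 note: 0% = DMSO neutral control and 100% = excess unlabeled competitor peptide PRC23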
ARNT-TACC3 inh: ARNT/TACC3 interaction disruption; AlphaScreen His-ARNT PAS-B/GST-TACC3 binding, luminescence; TACC3 fragment carries E629A point mutation; 390,000 compounds, 0.66% hits; inhibition, % at 9.99 µM; Q9Y6A5; AID 623870;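 active = mean inhibition of replicates at least 50% and at least half of replicates each reaching 50%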;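 note: 0% = complete ARNT plus TACC3 wells and 100% = ARNT alone without TACC3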
CAL PDZ FP-2: human CAL PDZ-peptide interaction inhibition | Q9HD26 | purified CAL PDZ, TMR-peptide fluorescence polarization, 1 h | inhibition, % at 20 µM | 330,000 compounds, 0.02% hits;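 active = highest replicate inhibition of at least 40%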;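 note: plate controls were DMSO neutral control wells for no effect and unlabeled competitor peptide control wells for full effect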
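Material: tagged CAL PDZ domain; buffer or medium: 25 mM sodium phosphate pH 7.4, 150 mM NaCl, TCEP, IgG, Thesit; compound dosing: single point, 20 µM; schedule: 1 h incubation at room temperature before polarization reading; measured by: FP readout, S and P plane fluorescence; read-out basis: percent inhibition from loss of millipolarization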
An asterisk follows results filed as active; x = no result given; + = active, no number; ! = a repeat was not active.

SMILES | CAL PDZ FP-1 | ARNT-TACC3 inh | CAL PDZ FP-2
CC(=O)N(C)C[C@H]1Oc2ncc(-c3ccc(C)cc3)cc2C(=O)N([C@H](C)CO)C[C@H]1C | x | -3.3 | x
O=C(CCNC(=O)c1ccc([N+](=O)[O-])cc1)NC1CCCc2ccccc21 (stereo not drawn) | 0.3 | 1.0 | -2.1
O=C(Nc1ccc(NC(=O)c2ccco2)c(Cl)c1)c1ccccc1 | x | -0.2 | 0.0
CS(=O)(=O)Nc1ccc2c(c1)[C@H]1C[C@@H](CC(=O)NC3CCCCC3)O[C@@H](CO)[C@H]1O2 | x | -2.4 | x
COc1cccc(C#Cc2cnc3c(c2)C(=O)N([C@H](C)CO)C[C@H](C)[C@@H](CN(C)C(=O)C2CC2)O3)c1 | x | -4.0 | x
O=C(COC(=O)c1cc(S(=O)(=O)N2CCOCC2)ccc1F)c1ccccc1 | 42.7* | x | -1.0
CO[C@@H](CN(C)C(=O)c1ccccc1F)[C@H](C)CN([C@H](C)CO)S(=O)(=O)c1ccccc1 | x | -10.5 | x
C[C@H](O)C#Cc1cnc2c(c1)C(=O)N([C@H](C)CO)C[C@H](C)[C@@H](CN(C)C(=O)c1ccccc1)O2 | x | 2.8 | x
CC(C)NC(=O)NCC[C@@H]1CC[C@H](NS(=O)(=O)c2ccc(Oc3ccccc3)cc2)[C@H](CO)O1 | x | -2.0 | x
COc1cc(N/N=C/c2ccccc2O)ncn1 | x | 62.9* | -5.1
C[C@@H]1CN([C@@H](C)CO)C(=O)c2cccc(NC(=O)Nc3cccc4ccccc34)c2O[C@H]1CN(C)S(C)(=O)=O | x | 6.4 | x
O=S(=O)(N[C@@H]1CC[C@H](CCn2cc(-c3cccc(F)c3)nn2)O[C@H]1CO)c1ccccc1 | x | 4.2 | x
O=C(C[C@@H]1CC[C@@H](NC(=O)NC2CCCCC2)[C@H](CO)O1)NCc1ccc(Cl)cc1 | x | 0.4 | x
CC(C)NC(=O)CSc1nnc(CNC(=O)OC(C)(C)C)n1C | 84.0* | -5.1 | 0.4
Cc1ccc(C(=O)NCCc2ccc(S(=O)(=O)N3CCCC3)cc2)cc1 | 43.9* | -4.2 | -0.3
COc1ccc(S(=O)(=O)Nc2cccc3c2O[C@@H](CN(C)Cc2ccc(Oc4ccccc4)cc2)[C@@H](C)CN([C@H](C)CO)C3=O)cc1 | x | 2.0 | x
CO[C@H]1CN(C)C(=O)c2ccc(NS(=O)(=O)c3cn(C)cn3)cc2OC[C@@H](C)N(C)C[C@H]1C | x | -0.8 | x
C=CCNC(=S)N1CCN(c2ccccc2Cl)CC1 | -4.0 | x | 0.3
COc1ccc(OC)c(NC(=O)CN2C(=O)NC3(CCOc4ccccc43)C2=O)c1 (stereo not drawn) | 37.9* | 4.2 | x
C[C@@H]1CCCCO[C@@H](CN(C)C(=O)C2CCCCC2)[C@@H](C)CN([C@@H](C)CO)C(=O)c2cc(NS(=O)(=O)c3cccs3)ccc2O1 | x | 19.1 | x
C[C@@H]1CN([C@H](C)CO)C(=O)c2cccc(NS(=O)(=O)c3ccc(Cl)cc3)c2O[C@@H]1CN(C)S(C)(=O)=O | x | -3.1 | x
COc1cc(N/N=C/c2ccc(N(C)C)cc2)ncn1 | -3.4 | -1.0 | 0.6
Oc1cccc(NC(=S)N=Nc2c(O)[nH]c3ccccc23)c1 | -8.2 | 54.1* | -0.5
CC(C)NC(=O)Nc1ccc2c(c1)CC(=O)N([C@@H](C)CO)C[C@H](C)[C@@H](CN(C)S(=O)(=O)c1cn(C)cn1)O2 | x | -8.2 | x
CCc1nnc(NC(=O)c2cccc(NC(=O)C(C)C)c2)s1 | 44.6* | 1.8 | -1.3
SMILES | CAL PDZ FP-1 | ARNT-TACC3 inh | CAL PDZ FP-2
Cc1cccc(N(Cc2cc(=O)[nH]c3ccccc23)C(=O)C(C)C)c1 | 35.0* | -1.7 | x
O=C(NCc1ccccn1)NC12CC3CC(CC(C3)C1)C2 | 76.1* | -3.4 | -0.4
O=C(CN1CCOCC1)NNC(=S)Nc1ccc(Cl)cc1 | -2.2 | 38.8* | 1.0
COc1ccc(CNc2nc(=S)[nH]c3cc(OC)c(OC)cc23)cc1 | -4.6 | 51.2* | -0.1
O=[N+]([O-])c1cccc(-c2c[n+]3c(n2-c2ccccc2)SCC3)c1 | 48.1* | -3.3 | -1.3
c1ccc(-c2nc3ccccn3c2NC2CCCC2)nc1 | -0.1 | 63.8* | 0.4
O=C(Nc1ccc(Cl)cc1)N1CCN(c2ccc3nnc(-c4ccc(F)cc4)n3n2)CC1 | x | -6.8 | -5.5
Cc1ccc(S(=O)(=O)N(C)C(C)CCc2ccco2)cc1 (stereo not drawn) | + | -4.2 | -1.0
Cc1c(NC(=O)CN2C(=O)c3ccccc3C2=O)c(=O)n(-c2ccccc2)n1C | -3.4 | -2.7 | -0.4
O=C(NCCc1cnc[nH]1)Nc1cccc(C(F)(F)F)c1 | x | 48.5* | -1.2
CCCNC(=O)N(C)C[C@@H]1Oc2cc(-c3ccncc3)ccc2S(=O)(=O)N([C@H](C)CO)C[C@H]1C | x | -6.1 | x
COC(=O)c1ccccc1NC(=S)N1CCC(N2CCCCC2)CC1 | x | 13.4 | -0.8
C/C=C/c1ccc([C@@H]2[C@@H](CNC(=O)CC)N(Cc3ccccn3)[C@H]2CO)cc1 | x | 11.1 | x
COCC(=O)Nc1ccc2c(c1)C(=O)N(C)C[C@@H](OC)[C@@H](C)CN(C(=O)NC(C)C)[C@@H](C)CO2 | x | -2.3 | x
O=C1CN(C(=O)COc2ccccc2F)c2ccccc2N1 | -2.4 | 24.5 | -0.6
NCCc1cnc[nH]1 | -1.9 | 73.2*! | -0.3
C[C@@H](NC(=O)C[C@H]1CC[C@@H]2[C@H](COC[C@H](O)CN2C(=O)Nc2ccccc2)O1)c1ccccc1 | x | -5.8 | x
COc1ccc(N(CC(=O)N2CCN(c3ccccc3)CC2)S(=O)(=O)c2ccc(C)cc2)cc1 | x | 2.3 | 0.2
CC(C)[C@H](NC(=O)c1ccccc1)C(=O)OCc1nnc(-c2ccccc2)o1 | -4.6 | 4.5 | 0.1
COCC(=O)N1C[C@@H](C)[C@@H](OC)CN(C)C(=O)c2ccc(NS(C)(=O)=O)cc2OC[C@@H]1C | x | -1.3 | x
Cc1nn(CC(=O)Nc2ccccc2)c(=O)c2ccccc12 | 7.1 | 27.0 | -0.9
COC(=O)CNC(=O)C(C)(C)Oc1ccc(Cl)cc1 | -5.3 | -4.4 | x
CCCNC(=O)N1[C@@H](C#N)[C@@H](c2ccc(-c3ccccc3F)cc2)[C@@H]1CO | x | 2.3 | x
C[C@H](CO)N1C[C@H](C)[C@H](CN(C)Cc2ccncc2)Oc2c(NC(=O)Nc3ccc(C(F)(F)F)cc3)cccc2C1=O | x | 26.8 | x
O=C(C[C@@H]1C=C[C@@H](NC(=O)Nc2ccc(C(F)(F)F)cc2)[C@H](CO)O1)NCc1cccc(F)c1 | x | 1.3 | x
Cc1noc(C)c1NC(=O)N(C)C[C@H]1Oc2ccc(NS(=O)(=O)c3ccccc3)cc2CC(=O)N([C@@H](C)CO)C[C@H]1C | x | -7.8 | x
CC1(C)CSC(=S)N1S(=O)(=O)c1ccccc1 | -1.8 | 64.3* | -2.1
O=C(N/N=C\c1cccc([N+](=O)[O-])c1O)C1COc2ccccc2O1 (stereo not drawn) | -3.0 | 62.9* | -0.3
CC(C)NC(=O)N(C)C[C@H]1Oc2cc(-c3cncnc3)ccc2S(=O)(=O)N([C@H](C)CO)C[C@H]1C | x | 5.2 | x
